According to PubChem BioAssay AID651877 (Broad Institute, 2012):

System: T. cruzi CAI/72 in BESM cells, trypomastigote emergence microscopy
Assay: T. cruzi re-emergence after compound removal – imaging, CAI/72 strain, BESM host cells, 20-day treatment, mechanism study for T. cruzi inhibitor project, late-stage follow-up (AID 651877)
Conditions: stronger effect = higher value
How it was run: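 Material: BESM cells infected with T. cruzi CAI/72. Schedule: 20-day dosing every other day, then 38-day withdrawal. Signal: daily light microscopy of trypomastigote emergence. Evaluation: trypomastigote emergence timing, absence indicating cure, delay indicating static effect.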

Structure (SMILES) | day of emergence (at 0.25 µM) [days] | normalised slope vs benznidazole | day of emergence (at 0.74 µM) [days] | day of emergence (at 2.2 µM) [days]
CC(C)N1C[C@@H](C)[C@H](CN(C)Cc2cccc(Oc3ccccc3)c2)Oc2c(NC(=O)c3ccncc3)cccc2C1=O | 18 | 66 |  | 
C[C@@H]1CN([C@H](C)CO)C(=O)c2cccc(NC(=O)c3ccncc3)c2O[C@H]1CN(C)Cc1ccccc1 | 4 | 70 |  | 
C[C@H]1CN([C@@H](C)CO)C(=O)c2cccc(NC(=O)c3ccncc3)c2O[C@H]1CN(C)Cc1ccc(Oc2ccccc2)cc1 | 4 | 70 |  | 
C[C@@H]1CN([C@H](C)CO)C(=O)c2cccc(NC(=O)c3ccncc3)c2O[C@H]1CN(C)Cc1ccc(Oc2ccccc2)cc1 | 4 | 5.6 | 30 | > 37
C[C@@H]1CN([C@@H](C)CO)C(=O)c2cccc(NC(=O)c3ccncc3)c2O[C@H]1CN(C)Cc1cccc(Cl)c1 | 4 | 6 | 17 | 18
C[C@H]1CN([C@@H](C)CO)C(=O)c2cccc(NC(=O)c3ccncc3)c2O[C@@H]1CN(C)Cc1ccc(Oc2ccccc2)cc1 | 4 | 70 |  | 
C[C@H](CO)N1C[C@H](C)[C@H](CN(C)Cc2ccc(Oc3ccccc3)cc2)Oc2c(NC(=O)c3ccncc3)cccc2C1=O | 4 | 70 |  | 
C[C@@H]1CN([C@@H](C)CO)C(=O)c2cccc(NC(=O)c3ccncc3)c2O[C@H]1CN(C)Cc1ccc(Cl)cc1 | 4 | 6 | 15 | 17
C[C@@H]1CN([C@@H](C)CO)C(=O)c2cccc(NC(=O)c3ccncc3)c2O[C@H]1CN(C)Cc1ccc(Oc2ccccc2)cc1 | 4 | 20 | > 37 | 
O=C(Cn1ccnc1[N+](=O)[O-])NCc1ccccc1 | -14 | 8 | 1 | 6
